According to ChEMBL document CHEMBL5724801, “EUbOPEN Chemogenomics Library - Multiplex” (2024):
Several values for one entry are separate records, joined by “and”; a condition that tells them apart may be missing. Identical values can stand only once.

Test system: U2OS
Assay: Multiplex assay against U2OS
Type: toxicity, cell-based
Conditions: human
How it was run: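 Live cells carried four stains from seeding: Hoechst33342, BioTracker Green Microtubule Cytoskeleton Dye, MitoTracker Red and Annexin V Alexa Fluor 680. They were imaged on a CQ1 microscope at 37°C and 5% CO2 after compound addition. Using CellPathfinder machine-learning gating, cells were split into Hoechst high-intensity objects or normal cells, normal cells into healthy, pyknosed or fragmented nuclei, and pyknosed cells into mitotic or apoptotic; tubulin, mitochondrial-mass and membrane-permeability phenotypes are per cents of healthy-nucleus cells.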

[1] = 12 h, 1 µM, compound concentration 1 uM
[2] = 12 h, 10 µM, compound concentration 10 uM
[3] = 24 h, 1 µM, compound concentration 1 uM
[4] = 24 h, 10 µM, compound concentration 10 uM
[5] = 48 h, 1 µM, compound concentration 1 uM
[6] = 48 h, 10 µM, compound concentration 10 uM

NC1=NC(=O)/C(=C2\CCNC(=O)c3[nH]c4ccccc4c32)N1
Population Apoptotic (%) [1]: 44.68% and 29.17% | Population Fragmented Nuclei (%) [1]: 0.45% and 1.59% | Population Healthy Nuclei (%) [1]: 89.06% and 85.71% | Population Hoechst High Intensity Objects (%) [1]: 0% | Population Membrane Permeable-Phenotype (%) [1]: 1.75% and 0.62% | Population Mitochondria Different-Phenotype (%) [1]: 0% and 9.26% | Population Mitotic Cells (%) [1]: 55.32% and 70.83% | Population Normal (%) [1]: 100% | Population Pyknosed Nuclei (%) [1]: 10.49% and 12.7% | Population Tubulin-Different-Phenotype (%) [1]: 1.25% and 0% | Total Cell Count [1]: 448 and 189 | Population Apoptotic (%) [2]: 37.14% and 30.43% | Population Fragmented Nuclei (%) [2]: 3.07% and 2.13% | Population Healthy Nuclei (%) [2]: 84.98% and 85.64% | Population Hoechst High Intensity Objects (%) [2]: 0% | Population Membrane Permeable-Phenotype (%) [2]: 1.2% and 1.86% | Population Mitochondria Different-Phenotype (%) [2]: 0% and 5.59% | Population Mitotic Cells (%) [2]: 62.86% and 69.57% | Population Normal (%) [2]: 100% | Population Pyknosed Nuclei (%) [2]: 11.95% and 12.23% | Population Tubulin-Different-Phenotype (%) [2]: 2.01% and 0% | Total Cell Count [2]: 293 and 188 | Population Apoptotic (%) [3]: 52.94% and 37.04% | Population Fragmented Nuclei (%) [3]: 2.55% and 1.59% | Population Healthy Nuclei (%) [3]: 89.31% and 87.7% | Population Hoechst High Intensity Objects (%) [3]: 0% | Population Membrane Permeable-Phenotype (%) [3]: 0.54% and 0.9% | Population Mitochondria Different-Phenotype (%) [3]: 0.36% and 4.07% | Population Mitotic Cells (%) [3]: 47.06% and 62.96% | Population Normal (%) [3]: 100% | Population Pyknosed Nuclei (%) [3]: 8.13% and 10.71% | Population Tubulin-Different-Phenotype (%) [3]: 0.54% and 0% | Total Cell Count [3]: 627 and 252 | Population Apoptotic (%) [4]: 43.59% and 37.5% | Population Fragmented Nuclei (%) [4]: 2.31% and 2.43% | Population Healthy Nuclei (%) [4]: 87.69% and 84.62% | Population Hoechst High Intensity Objects (%) [4]: 0% | Population Membrane Permeable-Phenotype (%) [4]: 0.88% and 1.91% | Population Mitochondria Different-Phenotype (%) [4]: 0.29% and 5.26% | Population Mitotic Cells (%) [4]: 56.41% and 62.5% | Population Normal (%) [4]: 100% | Population Pyknosed Nuclei (%) [4]: 10% and 12.96% | Population Tubulin-Different-Phenotype (%) [4]: 0.58% and 0% | Total Cell Count [4]: 390 and 247 | Population Apoptotic (%) [5]: 41.94% and 47.37% | Population Fragmented Nuclei (%) [5]: 4.36% and 0.45% | Population Healthy Nuclei (%) [5]: 87.84% and 91.01% | Population Hoechst High Intensity Objects (%) [5]: 0% | Population Membrane Permeable-Phenotype (%) [5]: 0.76% and 1.73% | Population Mitochondria Different-Phenotype (%) [5]: 0.1% and 2.22% | Population Mitotic Cells (%) [5]: 58.06% and 52.63% | Population Normal (%) [5]: 100% | Population Pyknosed Nuclei (%) [5]: 7.8% and 8.54% | Population Tubulin-Different-Phenotype (%) [5]: 0.86% and 0.99% | Total Cell Count [5]: 1192 and 445 | Population Apoptotic (%) [6]: 40.28% and 50% | Population Fragmented Nuclei (%) [6]: 3.29% and 1.05% | Population Healthy Nuclei (%) [6]: 87.22% and 88.98% | Population Hoechst High Intensity Objects (%) [6]: 0% | Population Membrane Permeable-Phenotype (%) [6]: 0.6% and 0.29% | Population Mitochondria Different-Phenotype (%) [6]: 0% and 4.72% | Population Mitotic Cells (%) [6]: 59.72% and 50% | Population Normal (%) [6]: 100% | Population Pyknosed Nuclei (%) [6]: 9.49% and 9.97% | Population Tubulin-Different-Phenotype (%) [6]: 0.15% and 0.29% | Total Cell Count [6]: 759 and 381

Cc1cccc(NC(=O)CN2CCC(c3ccccn3)CC2)c1.Cl.Cl
Population Apoptotic (%) [1]: 90% and 57% | Population Fragmented Nuclei (%) [1]: 27% and 17% | Population Healthy Nuclei (%) [1]: 67% and 76% | Population Hoechst High Intensity Objects (%) [1]: 1% and 0% | Population Membrane Permeable-Phenotype (%) [1]: 5% and 4% | Population Mitochondria Different-Phenotype (%) [1]: 2% | Population Normal (%) [1]: 98% and 99% | Population Pyknosed Nuclei (%) [1]: 5% and 6% | Population Tubulin-Different-Phenotype (%) [1]: 3% | Total Cell Count [1]: 208 and 111 | Population Apoptotic (%) [2]: 72% and 66% | Population Fragmented Nuclei (%) [2]: 34% and 21% | Population Healthy Nuclei (%) [2]: 55% and 70% | Population Hoechst High Intensity Objects (%) [2]: 2% and 1% | Population Membrane Permeable-Phenotype (%) [2]: 8% and 12% | Population Mitochondria Different-Phenotype (%) [2]: 6% and 7% | Population Mitotic Cells (%) [2]: 27% and 33% | Population Normal (%) [2]: 97% and 98% | Population Pyknosed Nuclei (%) [2]: 10% and 8% | Population Tubulin-Different-Phenotype (%) [2]: 3% and 9% | Total Cell Count [2]: 216 and 111 | Population Apoptotic (%) [3]: 76% and 73% | Population Fragmented Nuclei (%) [3]: 22% and 21% | Population Healthy Nuclei (%) [3]: 70% and 67% | Population Hoechst High Intensity Objects (%) [3]: 3% and 0% | Population Membrane Permeable-Phenotype (%) [3]: 5% and 7% | Population Mitochondria Different-Phenotype (%) [3]: 3% and 4% | Population Mitotic Cells (%) [3]: 23% and 26% | Population Normal (%) [3]: 96% and 99% | Population Pyknosed Nuclei (%) [3]: 7% and 11% | Population Tubulin-Different-Phenotype (%) [3]: 3% and 5% | Total Cell Count [3]: 249 and 135 | Population Apoptotic (%) [4]: 85% and 75% | Population Fragmented Nuclei (%) [4]: 32% and 20% | Population Healthy Nuclei (%) [4]: 55% and 73% | Population Hoechst High Intensity Objects (%) [4]: 3% and 2% | Population Membrane Permeable-Phenotype (%) [4]: 6% and 17% | Population Mitochondria Different-Phenotype (%) [4]: 3% and 5% | Population Mitotic Cells (%) [4]: 14% and 25% | Population Normal (%) [4]: 96% and 97% | Population Pyknosed Nuclei (%) [4]: 11% and 6% | Population Tubulin-Different-Phenotype (%) [4]: 2% and 10% | Total Cell Count [4]: 243 and 131 | Population Apoptotic (%) [5]: 82% and 94% | Population Fragmented Nuclei (%) [5]: 18% and 17% | Population Healthy Nuclei (%) [5]: 72% | Population Hoechst High Intensity Objects (%) [5]: 2% and 3% | Population Membrane Permeable-Phenotype (%) [5]: 6% and 2% | Population Mitochondria Different-Phenotype (%) [5]: 3% | Population Normal (%) [5]: 97% and 96% | Population Pyknosed Nuclei (%) [5]: 8% and 10% | Population Tubulin-Different-Phenotype (%) [5]: 3% and 2% | Total Cell Count [5]: 341 and 182 | Population Apoptotic (%) [6]: 96% and 83% | Population Fragmented Nuclei (%) [6]: 29% and 19% | Population Healthy Nuclei (%) [6]: 60% and 74% | Population Hoechst High Intensity Objects (%) [6]: 3% | Population Membrane Permeable-Phenotype (%) [6]: 6% and 10% | Population Mitochondria Different-Phenotype (%) [6]: 6% and 4% | Population Normal (%) [6]: 96% | Population Pyknosed Nuclei (%) [6]: 9% and 6% | Population Tubulin-Different-Phenotype (%) [6]: 3% and 4% | Total Cell Count [6]: 303 and 198

C[C@H](NC(=O)c1c(C(F)F)nn(C)c1Oc1cccc(C(F)(F)F)c1)c1ccc(C(=O)O)cc1 [PALUPIPRANT]
Population Apoptotic (%) [1]: 60% and 91% | Population Fragmented Nuclei (%) [1]: 27% and 12% | Population Healthy Nuclei (%) [1]: 63% and 78% | Population Hoechst High Intensity Objects (%) [1]: 3% and 0% | Population Membrane Permeable-Phenotype (%) [1]: 4% | Population Mitochondria Different-Phenotype (%) [1]: 1% and 0% | Population Normal (%) [1]: 96% and 99% | Population Pyknosed Nuclei (%) [1]: 8% and 9% | Population Tubulin-Different-Phenotype (%) [1]: 1% and 2% | Total Cell Count [1]: 266 and 132 | Population Apoptotic (%) [2]: 83% and 100% | Population Fragmented Nuclei (%) [2]: 28% and 13% | Population Healthy Nuclei (%) [2]: 62% and 77% | Population Hoechst High Intensity Objects (%) [2]: 3% | Population Membrane Permeable-Phenotype (%) [2]: 7% and 5% | Population Mitochondria Different-Phenotype (%) [2]: 4% and 2% | Population Mitotic Cells (%) [2]: 16% and 0% | Population Normal (%) [2]: 96% | Population Pyknosed Nuclei (%) [2]: 8% | Population Tubulin-Different-Phenotype (%) [2]: 5% and 2% | Total Cell Count [2]: 293 and 117 | Population Apoptotic (%) [3]: 87% and 94% | Population Fragmented Nuclei (%) [3]: 20% and 14% | Population Healthy Nuclei (%) [3]: 72% and 73% | Population Hoechst High Intensity Objects (%) [3]: 2% and 1% | Population Membrane Permeable-Phenotype (%) [3]: 4% and 5% | Population Mitochondria Different-Phenotype (%) [3]: 1% and 0% | Population Mitotic Cells (%) [3]: 12% and 5% | Population Normal (%) [3]: 97% and 98% | Population Pyknosed Nuclei (%) [3]: 7% and 11% | Population Tubulin-Different-Phenotype (%) [3]: 3% and 5% | Total Cell Count [3]: 316 and 147 | Population Apoptotic (%) [4]: 91% | Population Fragmented Nuclei (%) [4]: 18% and 13% | Population Healthy Nuclei (%) [4]: 74% and 77% | Population Hoechst High Intensity Objects (%) [4]: 2% | Population Membrane Permeable-Phenotype (%) [4]: 5% | Population Mitochondria Different-Phenotype (%) [4]: 3% and 1% | Population Mitotic Cells (%) [4]: 8% | Population Normal (%) [4]: 97% | Population Pyknosed Nuclei (%) [4]: 7% and 8% | Population Tubulin-Different-Phenotype (%) [4]: 1% and 0% | Total Cell Count [4]: 339 and 139 | Population Apoptotic (%) [5]: 82% and 92% | Population Fragmented Nuclei (%) [5]: 15% | Population Healthy Nuclei (%) [5]: 73% and 70% | Population Hoechst High Intensity Objects (%) [5]: 2% and 0% | Population Membrane Permeable-Phenotype (%) [5]: 3% | Population Mitochondria Different-Phenotype (%) [5]: 1% and 0% | Population Mitotic Cells (%) [5]: 17% and 7% | Population Normal (%) [5]: 97% and 99% | Population Pyknosed Nuclei (%) [5]: 11% and 13% | Population Tubulin-Different-Phenotype (%) [5]: 1% and 2% | Total Cell Count [5]: 426 and 207 | Population Apoptotic (%) [6]: 91% and 85% | Population Fragmented Nuclei (%) [6]: 18% and 14% | Population Healthy Nuclei (%) [6]: 73% and 79% | Population Hoechst High Intensity Objects (%) [6]: 2% and 1% | Population Membrane Permeable-Phenotype (%) [6]: 5% and 1% | Population Mitochondria Different-Phenotype (%) [6]: 3% and 1% | Population Mitotic Cells (%) [6]: 8% and 14% | Population Normal (%) [6]: 97% and 98% | Population Pyknosed Nuclei (%) [6]: 7% and 6% | Population Tubulin-Different-Phenotype (%) [6]: 3% and 0% | Total Cell Count [6]: 463 and 223
